# Screening results: PubChem BioAssay, several laboratories
# SF1 activator = activators of human SF-1, primary screen, cell-based, CHO-K1, Gal4-SF-1 LBD, luciferase luminescence. Steroidogenic factor 1 (Homo sapiens), Q13285. CHO-K1 Gal4-SF-1 LBD luciferase reporter; % increase over DMSO SF-1-specific signal. activation, % at 10 µM. actives 1.9% (n = 65,000). AID 522, 2006;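 active = activation above the mean activation of all tested compounds plus 3 SD, cut at about 50% in these data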
#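 Assay system – CHO-K1 cells with Gal4–hSF-1 LBD chimera plus Gal4-driven luciferase · Quantity – 4,000 cells per well · Times – compound added 1 h post-seeding, 20 h exposure at 37 °C, 5% CO2 · Measured by – luciferase light emission · Benchmarks – DMSO and mock-transfected background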
# M1 antagonist = antagonists of rat M1 muscarinic receptor | Muscarinic acetylcholine receptor M1 (Rattus norvegicus), P08482 | actives 3.4% (n = 64,000) | B-score at 10 µM | CHO-M1 cells, Fluo-4 calcium, ACh EC80 antagonist mode; hits give low values | AID 628, 2007;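 active = calcium fluorescence response, raw or row-and-column corrected B-score, differing from the plate sample mean either way at a set confidence level, mostly lower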
# D1 allo mod = D1 CRE-luciferase signal change, two-sided – cell-based, HEK293 D1, dopamine EC30, D1 allosteric modulator project, primary screen; AID 641, 2007; D(1A) dopamine receptor (Homo sapiens), P21728; B-score at 10 µM; dopamine EC30 potentiation; actives deviate in either direction; actives 5.9% (n = 58,000);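 active = luminescence count or its row- and column-corrected plate score outside the 99.7% band of the plate's sample wells, on either side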
# M1 ag = M1 muscarinic receptor agonists, primary screen, CHO-M1 cells, Fluo-4 calcium, agonist mode | Muscarinic acetylcholine receptor M1 | actives 3% (n = 64,000) | B-score at 10 µM | AID 626, 2007 | Fluo-4 calcium fluorescence; hits give high values;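 active = fluorescence rise, raw or as B-score row- and column-corrected plate score, outside the 99.7% band of its plate's samples, either direction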
# Htt clearance = clearance of mutant huntingtin inclusions, primary screen, imaging, HeLa Exon1htt(103Q)mCFP, confocal imaging. aggregate imaging; zero = plate's median compound well. inhibition, % at 1.5 µM. actives 0.42% (n = 47,000);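 active = inhibition of aggregate fluorescence above about 70%, also judged a hit by eye on the cell image, limit read from the data, passing the limit was not always enough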;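 note: cells exposed to compound for three days before fixation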
# RORA act = activators of orphan receptor RORA, primary screen, cell-based, luminescence; AID 560, 2006; Nuclear receptor ROR-alpha (Homo sapiens), P35398; actives 1.5% (n = 65,000); CHO-K1 Gal4-RORA LBD luciferase reporter; percent increase over mock-subtracted basal signal; activation, % at 10 µM;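 active = activation above the mean of all tested compounds plus 3 SD, cut at about 49% in these data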
# Target sequence (P35398 whole entry, looked up, the tested form may be a part): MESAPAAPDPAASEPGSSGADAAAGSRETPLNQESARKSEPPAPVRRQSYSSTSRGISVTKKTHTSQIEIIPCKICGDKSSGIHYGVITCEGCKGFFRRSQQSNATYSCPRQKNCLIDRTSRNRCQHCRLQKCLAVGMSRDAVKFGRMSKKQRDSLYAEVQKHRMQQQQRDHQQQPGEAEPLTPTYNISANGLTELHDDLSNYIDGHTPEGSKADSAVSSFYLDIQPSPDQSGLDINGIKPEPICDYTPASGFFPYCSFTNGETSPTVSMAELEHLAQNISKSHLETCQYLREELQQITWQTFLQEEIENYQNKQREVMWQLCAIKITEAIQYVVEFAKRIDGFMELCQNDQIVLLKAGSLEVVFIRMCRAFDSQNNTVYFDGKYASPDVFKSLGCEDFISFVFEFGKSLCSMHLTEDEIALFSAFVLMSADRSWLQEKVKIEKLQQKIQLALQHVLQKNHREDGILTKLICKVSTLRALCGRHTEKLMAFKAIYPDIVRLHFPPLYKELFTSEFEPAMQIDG
# D1 PAM confirm = D1 receptor positive allosteric modulators, retest, confirmation, cell-based, HEK293 D1, CRE-luciferase, duplicate | dopamine EC30 potentiation; hits give high values | actives 88% (n = 2,200) | AID 642, 2007 | luminescence at 10 µM | shares compounds with D1 allo mod;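 active = luminescence in either of two replicates above the same-plate mean plus 3 SD of the low-dose dopamine control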
# D1 ag no DA = D1 receptor agonism without dopamine, confirmation, mechanism study for D1 allosteric modulator project, cell-based, HEK293 D1, CRE-luciferase, secondary assay 1; shares compounds with D1 allo mod; luminescence, no dopamine; hits give high values; luminescence at 10 µM; AID 646, 2007; actives 0.8% (n = 1,900); in the data active = luminescence above about 3900
# Isoprot counter = isoproterenol response counter-screen activity for D1 modulators | calls only at 10 µM | AID 647 | actives 63% (n = 2,200) | HEK293 D1 CRE-luciferase, isoproterenol EC30 counter-screen | shares compounds with D1 allo mod;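 active = luminescence in either replicate above plate mean of wells with a partly effective reference agonist dose plus 3 SD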;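 note: isoproterenol raises cAMP through native beta-adrenoceptor Gs so signal bypasses D1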
# A number is an active result; i = inactive; nt = no result shown; + = active, no number. Shown are actives, neighbours in structure and some others; about 11% of the full set was active somewhere.
SMILES,SF1 activator,M1 antagonist,D1 allo mod,M1 ag,Htt clearance,RORA act,D1 PAM confirm,D1 ag no DA,Isoprot counter
Cc1onc(-c2ccccc2)c1C(=O)Oc1cccnc1,i,i,6.7,i,i,i,13128,i,+
Cc1cc(N)n2ncc(-c3cccc(Br)c3)c2n1,59,i,6.4,i,i,i,10808,i,+
Cc1cnn(C(=S)NCc2ccc(Cl)cc2)c1,i,i,i,i,i,i,nt,nt,nt
COc1ccc(-c2noc(CCC(=O)NC3CCCCC3)n2)cc1OC,i,i,i,i,i,i,nt,nt,nt
C/C=C/Cn1c(SCc2ccc(C)cc2)nc2c1c(=O)[nH]c(=O)n2C,i,i,12,i,nt,i,26548,i,+
C=CCOc1nc(-c2ccncc2)nc2ccccc12,i,i,6.5,i,i,i,15684,nt,+
CCC(=O)c1ccc(OCC(=O)N2CCc3cc(OC)c(OC)cc3C2)cc1,i,i,i,i,nt,i,nt,nt,nt
Fc1ccc(-c2cc(C(F)(F)F)nc(NCC3CCCO3)n2)cc1 (configuration not stated),i,i,5.5,i,nt,i,8052,nt,i
Cc1csc(C(C#N)C(=O)c2ccc(S(=O)(=O)N3CCCC3)cc2)n1 (configuration not stated),i,i,i,i,i,i,nt,nt,nt
Cc1cc(C)n2nc(C(=O)OCCOc3ccc(F)cc3)nc2n1,i,i,nt,i,i,i,nt,nt,nt
CCCn1c(SCC(N)=O)nc2c(c1=O)C1(CCCC1)Cc1ccccc1-2,i,i,nt,i,i,i,nt,nt,nt
O=C(NCc1ccco1)c1cc(-c2ccccc2)on1,i,i,i,i,nt,i,nt,nt,nt
Cc1ccc(-c2cc(-c3ccc(F)cc3)nc(N)c2C#N)o1,i,nt,15,nt,i,i,26016,i,+
Fc1ccc(-c2csc3nnc(SCc4cccnc4)n23)cc1,i,i,17,i,i,i,26500,i,+
CC(=O)C1=C(C)Nc2ncnn2C1c1ccccc1OCc1ccccc1 (configuration not stated),i,i,i,i,i,i,nt,nt,nt
N#Cc1nc(-c2ccco2)oc1N1CCCC1,i,i,4,i,nt,i,11548,nt,+
c1ccc(-n2c(Sc3cnccn3)nnc2-c2cccs2)cc1,i,i,i,i,i,i,nt,nt,nt
N#Cc1nc(-c2ccccc2F)oc1N1CCCC1,i,i,6.4,i,i,i,11832,i,+
C=CCn1c(SCC(=O)c2ccc(Br)cc2)nnc1C(CC(C)C)NC(=O)c1cccs1 (configuration not stated),nt,nt,nt,nt,i,nt,nt,nt,nt
O=C(Nc1ccccc1C(F)(F)F)N1CCN(c2ccc3nnc(-c4ccc(F)cc4)n3n2)CC1,i,i,3.9,i,nt,i,7116,i,+
Cc1cccc(-c2nnc3sc(-c4ccccc4)nn23)c1,i,i,7.6,i,nt,i,15580,i,+
COc1ccc(C(=O)NC2=C(C#N)CCC2)cc1OC,i,i,13,i,nt,i,12668,nt,+
OC(COc1ccc2c(c1)CCC2)Cn1cnc2ccccc21 (configuration not stated),i,nt,nt,nt,i,i,nt,nt,nt
CCCCn1c(SCC(=O)N2CCN(c3ccccc3)CC2)nc2ccsc2c1=O,i,i,i,i,nt,i,nt,nt,nt
CCC(=O)Nc1cc2c(cc1C(=O)c1ccccc1)OCCO2,i,i,13,i,i,i,15532,nt,+
SMILES,SF1 activator,M1 antagonist,D1 allo mod,M1 ag,Htt clearance,RORA act,D1 PAM confirm,D1 ag no DA,Isoprot counter
COc1ccc(C)cc1NC(=O)CN1CCN(S(=O)(=O)c2ccc(Br)cc2)CC1,i,i,nt,i,nt,i,nt,nt,nt
COC(=O)c1cc(NC2c3ccccc3C(=O)N2c2cccnc2)cc(C(=O)OC)c1 (configuration not stated),i,i,i,i,i,i,nt,nt,nt
CCc1nc(N)c(C#N)c(-c2ccc(OC)c(OC)c2)c1C,i,i,6.7,i,i,i,11376,i,+
C=CCNc1sc(C(=O)c2cccs2)c(N)c1C#N,i,nt,16,nt,nt,i,22248,i,+
Cc1cc(C)c(S(C)(=O)=O)c(Oc2ccc(C(C)(C)C)cc2)n1,nt,nt,nt,nt,i,nt,nt,nt,nt
COc1cccc(/C(O)=C2/C(=O)C(=O)N(CCCN(C)C)C2c2cccc(Cl)c2)c1 (configuration not stated),i,i,i,i,nt,i,nt,nt,nt
CCC(=O)Nc1cc2c(cc1C(=O)CC)OCCO2,i,i,14,i,nt,i,12916,i,+
CCc1nc(C)c(C#N)c2cc(OC)c(OC)cc12,i,i,4.4,i,i,i,11084,i,+
COC(=O)c1ccccc1NC(=O)CSc1nnc(-c2ccc(OC)cc2)n1C,nt,nt,nt,nt,i,nt,nt,nt,nt
COC(=O)/C(=C1/Oc2cc3c(cc2S1)OCO3)C(F)(F)F,i,i,3.4,i,nt,i,11868,i,i
CN1CC(=O)N/C1=N\C(=O)Nc1ccc2c(c1)N(C)C(=O)CS2,i,i,nt,i,nt,i,nt,nt,nt
Clc1ccc(Cc2nn3c(Cn4nnc5ccccc54)nnc3s2)cc1,i,i,5.3,i,i,i,9044,i,+
CCC(C(=O)NC1CCCC1)N(C(=O)Cn1nnc(-c2ccc(OC)c(OC)c2)n1)C1CCCCC1 (configuration not stated),i,i,6.8,i,nt,i,9072,i,+
c1ccc2c(N3CCCC3)nc(-c3ccncc3)nc2c1,i,i,9.2,i,i,i,18800,i,+
Cc1nnc(Sc2nc(Sc3nnc(C)s3)nc(N3CCN(C)CC3)n2)s1,i,i,i,i,nt,i,nt,nt,nt
Cc1nc2c(sc3nc4c(cc32)COC(C)(C)C4)c(=O)o1,nt,nt,nt,nt,i,nt,nt,nt,nt
O=Nc1c2nc3ccccc3n(O)c-2c2ccccc12,i,i,i,i,i,i,nt,nt,nt
CCOc1cc2[nH]c(=O)n(CCCN3CCCC3=O)c(=O)c2cc1OCC,i,i,2.7,i,i,i,6760,nt,i
CCOC(=O)c1c(C2COc3ccccc3O2)csc1N (configuration not stated),i,i,9.9,i,nt,i,11276,i,+
